In ChEMBL document CHEMBL1124841, “Chalcones: a new class of antimitotic agents” (1990):

Legend:
HeLa [1] = experiment: In vitro antimitotic activity against HeLa cells after 1 hr exposure to the compound; type: functional, Homo sapiens
In short: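 HeLa cells exposed to compound for 1 h, washed in fresh medium, then kept 18 h in compound-free medium. Mitotic index (cells in mitosis/cells counted) scored as in the 6-h test. The reported equivalent dose (ED) is the concentration giving the same mitotic index as vinblastine at 0.06 µg/mL.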

HeLa [2] = experiment: In vitro antimitotic activity against HeLa cells after 6 hours exposure; type: functional, Homo sapiens
In short: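 Asynchronous HeLa cells were exposed to compound continuously for 6 h. Mitotic index (cells in mitosis/cells counted) was scored on about 300 cells counted across three fields. The equivalent dose (ED) is the concentration giving the same mitotic index as the colchicine standard at 0.05 µg/mL.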

L1210 [3] = experiment: The ratio of survival time for treated divided by survival time of control x 100 at a dose of 50 mg/kg in L1210 leukemia cells; type: functional, Mus musculus
In short: (§1)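 Mice inoculated ip on day 0 with 1 × 10^5 L1210 leukemia or B16 melanoma cells. Compounds given ip once daily on days 1-9, suspended or dissolved in 5% PVP. Survival time recorded and averaged per group. Value is mean survival of treated over control × 100.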

B16 [4] = experiment: The ratio of survival time for treated divided by survival time of control x 100 at a dose of 100 mg/kg in B16 melanoma cells; type: functional, Mus musculus; in short: as §1
L1210 [5] = experiment: The ratio of survival time for treated divided by survival time of control x 100 at a dose of 25 mg/kg in L1210 leukemia cells; type: functional, Mus musculus; in short: as §1
B16 [6] = experiment: The ratio of survival time for treated divided by survival time of control x 100 at a dose of 25 mg/kg in B16 melanoma cells; type: functional, Mus musculus; in short: as §1
L1210 [7] = experiment: The ratio of survival time for treated divided by survival time of control x 100 at a dose of 6.25 mg/kg in L1210 leukemia cells; type: functional, Mus musculus; in short: as §1
L1210 [8] = experiment: The ratio of survival time for treated divided by survival time of control x 100 at a dose of […] in L1210 leukemia cells; type: functional, Mus musculus
B16 [9] = experiment: The ratio of survival time for treated divided by survival time of control x 100 at a dose of […] in B16 melanoma cells; type: functional, Mus musculus

Compound	ED (HeLa [2])	also measured
COc1ccc(OC)c(C(=O)/C=C/c2ccc(N(C)C)cc2)c1	0.0075 µg/mL	ED (HeLa [1]): 1.5 µg/mL
COc1ccc(C(=O)/C=C/c2ccc(N(C)C)cc2)cc1OC	3.1 µg/mL	
COc1cc(C(=O)/C=C/c2ccc(N(C)C)cc2)cc(OC)c1OC	0.015 µg/mL	ED (HeLa [1]): 12.5 µg/mL
COc1ccc(C(=O)/C=C/c2cccs2)c(OC)c1OC	3.1 µg/mL	
COc1cc(C(=O)/C=C/c2ccco2)cc(OC)c1OC	5 µg/mL	
COc1cc(C(=O)/C=C/c2ccc(N)cc2)cc(OC)c1OC	0.15 µg/mL	
COc1ccc(C(=O)/C(Br)=C/c2ccc(N(C)C)cc2)c(OC)c1OC	0.15 µg/mL	T/C (L1210 [3]): 140%; T/C (B16 [4]): 192%; ED (HeLa [1]): 6.25 µg/mL; T/C (L1210 [5]): 145%
COc1cc(C(=O)/C=C/c2ccc(C#N)cc2)cc(OC)c1OC	3.1 µg/mL	
COc1ccc(C(=O)/C=C/c2ccc(N(C)C)cc2C)c(OC)c1OC	3.1 µg/mL	
COc1ccc(OC)c(C(=O)/C(Br)=C/c2ccc(N(C)C)cc2)c1	0.0075 µg/mL	
CC(=O)Nc1ccc(/C=C/C(=O)c2ccc(C(N)=O)cc2)cc1	3.1 µg/mL	
CCN(CC)c1ccc(/C=C(\C)C(=O)c2cc(OC)c(OC)c(OC)c2)cc1	0.0075 µg/mL	
COc1ccc(OC)c(C(=O)/C(Cl)=C/c2ccc(N(C)C)cc2)c1	0.015 µg/mL	
COc1cc(C(=O)/C=C/c2ccccc2)cc(OC)c1OC	0.15 µg/mL	
CC(=O)Nc1ccc(/C=C/C(=O)c2ccc(C#N)cc2)cc1	25 µg/mL	
CO/N=C(\C=C\c1ccc(N(C)C)cc1)c1cc(OC)c(OC)c(OC)c1	0.3 µg/mL	
COc1cc(C(=O)/C(Br)=C/c2ccc(N(C)C)cc2)cc(OC)c1OC	0.0038 µg/mL	ED (HeLa [1]): 1.5 µg/mL
COc1cc(C(=O)/C=C/c2ccc(SC)cc2)cc(OC)c1OC	0.3 µg/mL	
COc1ccccc1C(=O)/C=C/c1ccc(N(C)C)cc1	0.15 µg/mL	ED (HeLa [1]): 6.25 µg/mL
COc1cc(C(=O)/C=C/c2ccc(C(C)(C)C)cc2)cc(OC)c1OC	2.5 µg/mL	
CCN(CC)c1ccc(/C=C/C(=O)c2cc(OC)c(OC)c(OC)c2)cc1	0.0075 µg/mL	
COc1cc(C(=O)/C=C/c2ccncc2)cc(OC)c1OC	25 µg/mL	
COc1cc(C(=O)/C=C(\C)c2ccccc2)cc(OC)c1OC	3.1 µg/mL	
COc1cc(C(=O)/C=C(\C)c2ccc(N)cc2)cc(OC)c1OC	0.3 µg/mL	
COc1ccc(OC)c(C(=O)/C=C/c2ccc(NC(C)=O)cc2)c1	6.25 µg/mL	

Compound	ED (HeLa [2])	also measured
COC(=O)Nc1ccc(/C=C/C(=O)c2cc(OC)c(OC)c(OC)c2)cc1	3.1 µg/mL	
CC(=O)Nc1ccc(/C=C/C(=O)c2cccc(Cl)c2)cc1	>100 µg/mL	
COc1ccc(C(=O)/C=C/c2ccc(NC(C)=O)cc2)c(OC)c1OC	3.1 µg/mL	
COc1cc(OC)c(C(=O)/C=C/c2ccc(NC(C)=O)cc2)c(OC)c1	3.1 µg/mL	
CCN(CC)c1ccc(/C=C(\C)C(=O)c2ccc(OC)c(OC)c2OC)cc1	25 µg/mL	
CCN(CC)c1ccc(/C=C/C(=O)c2ccc(OC)c(OC)c2OC)cc1	0.15 µg/mL	
CCCCOc1ccc(/C=C/C(=O)c2cc(OC)c(OC)c(OC)c2)cc1	>25 µg/mL	
COc1cc(C(=O)/C=C/c2cccs2)cc(OC)c1OC	3.1 µg/mL	
COc1cc(C(=O)/C=C/c2ccc([S+](C)[O-])cc2)cc(OC)c1OC (configuration not stated)	>100 µg/mL	
COc1cc(C(=O)/C=C/c2ccc(N3CCOCC3)cc2)cc(OC)c1OC	6.25 µg/mL	
COc1cc(C(=O)/C=C/c2ccc(NC(C)=O)cc2)cc(OC)c1OC	3.1 µg/mL	
COc1ccc(C(=O)/C(C)=C/c2ccccc2)c(OC)c1OC		ED (HeLa [1]): 6.25 µg/mL
CCOc1ccc(/C=C/C(=O)c2cc(OC)c(OC)c(OC)c2)cc1	0.15 µg/mL	
COc1cc(C(=O)/C=C/c2ccccc2C(F)(F)F)cc(OC)c1OC	100 µg/mL	
COc1cc(C(=O)/C(C)=C/c2ccc(N(C)C)cc2)cc(OC)c1OC	0.019 µg/mL	ED (HeLa [1]): 0.3 µg/mL
CC(=O)Nc1ccc(/C=C/C(=O)c2ccc(C(C)(C)C)cc2)cc1	0.25 µg/mL	
COc1cc(C(=O)/C=C(\C)c2ccc(N(C)C)cc2)cc(OC)c1OC	>100 µg/mL	
COc1cc(C(=O)/C=C/c2ccc(N(C)C)cc2C)cc(OC)c1OC	0.0075 µg/mL	
COc1cc(C(=O)/C=C/c2ccc([N+](=O)[O-])cc2)cc(OC)c1OC	25 µg/mL	
CC/C(=C\c1ccc(N(C)C)cc1)C(=O)c1ccc(OC)c(OC)c1OC	0.15 µg/mL	
COc1cc(C(=O)/C=C/c2cccc(NC(C)=O)c2)cc(OC)c1OC	>100 µg/mL	
COc1cc(C(=O)/C=C/c2cccc(N(C)C)c2)cc(OC)c1OC	>100 µg/mL	
COc1ccc(C(=O)/C(Cl)=C/c2ccc(N(C)C)cc2)c(OC)c1OC	0.015 µg/mL	
CCN(CC)c1ccc(/C=C(\C)C(=O)c2cc(OC)ccc2OC)cc1	0.15 µg/mL	
COc1cc(C(=O)/C=C/C=C/c2ccc(N(C)C)cc2)cc(OC)c1OC	3.1 µg/mL	

Compound	ED (HeLa [2])	also measured
COc1ccc(C(=O)/C=C/c2ccc(NC(C)=O)cc2)cc1	3.1 µg/mL	
CCc1cccc(C(=O)/C=C/c2ccc(NC(C)=O)cc2)c1	>100 µg/mL	
CCCCNc1ccc(/C=C/C(=O)c2cc(OC)c(OC)c(OC)c2)cc1	6.25 µg/mL	
COc1ccc(C(=O)/C(C)=C/c2ccc(N(C)C)cc2)c(OC)c1OC	1.5 µg/mL	T/C (B16 [6]): 190%; T/C (L1210 [3]): 138%; T/C (L1210 [5]): 121%
CC(=O)Nc1ccc(/C=C/C(=O)c2cccc(C(F)(F)F)c2)cc1	25 µg/mL	
COc1cc(C(=O)/C=C/c2cccc(N)c2)cc(OC)c1OC	0.15 µg/mL	
COc1cc(C(=O)/C=C/c2cccc([N+](=O)[O-])c2)cc(OC)c1OC	>100 µg/mL	
COc1cc(C(O)/C=C/c2ccc(N(C)C)cc2)cc(OC)c1OC (configuration not stated)	3.1 µg/mL	
COc1cc(C(=O)CCc2ccc(N(C)C)cc2)cc(OC)c1OC	3.1 µg/mL	
COc1cc(C(=O)/C=C/c2ccc(N(C)C)cc2)cc(OC)c1O	3.1 µg/mL	
COc1ccc(C(=O)/C=C/c2ccc(N(C)C)cc2)c(OC)c1OC	0.015 µg/mL	
COc1ccc(C(=O)/C=C/c2ccc(N(C)C)cc2)c(OC)c1	6.25 µg/mL	
COc1cc(/C=C/C(=O)c2ccccc2)cc(OC)c1OC	>25 µg/mL	
COc1cc(C(=O)/C=C/c2ccc(Br)cc2)cc(OC)c1OC	0.015 µg/mL	
COc1cc(C(=O)/C(Cl)=C/c2ccc(N(C)C)cc2)cc(OC)c1OC	3.1 µg/mL	
COc1cc(C(=O)/C=C/c2ccc(F)cc2)cc(OC)c1OC	>25 µg/mL	
COc1cc(C(=O)/C=C/c2ccc(OC(C)C)cc2)cc(OC)c1OC	>25 µg/mL	
COc1cc(/C=C/C(=O)c2ccc(N(C)C)cc2)cc(OC)c1OC	0.15 µg/mL	
COc1cc(C(=O)C#Cc2ccccc2)cc(OC)c1OC	>6.25 µg/mL	
COc1cc(C(=O)/C=C/c2ccc(C(F)(F)F)cc2)cc(OC)c1OC	6.25 µg/mL	
COc1ccc(OC)c(C(=O)/C(C)=C/c2ccc(N(C)C)cc2)c1	0.0038 µg/mL	T/C (B16 [6]): 183%; T/C (L1210 [3]): 154%; ED (HeLa [1]): 0.06 µg/mL; T/C (L1210 [7]): 126%; T/C (L1210 [5]): 146%; T/C (L1210 [8]): 137%; T/C (B16 [9]): 146%
O=C(/C=C/c1ccccc1)c1ccccc1 [CHALCONE]	3.1 µg/mL	
COc1cc2c(c(OC)c1OC)-c1ccc(OC)c(=O)cc1[C@@H](NC(C)=O)CC2 [COLCHICINE]	0.05 µg/mL	
